Measured values collected from several papers.
Lines come from different studies, so protocols differ.
Effect on: metabolic stability

| Compound | system | setting | measurement | result |
| --- | --- | --- | --- | --- |
| CCCCCn1nc(C(=O)Nc2cccc3ccccc23)c2ccccc21 | male human, liver microsomes | 1 µM, pH 7.4 | microsomal CLint | 410 µL/min/mg |
| CN(C)CCc1c[nH]c2ccccc12 | human, hepatocytes | 0.6 µM | hepatocyte CLint | 19.4 µL/min/10⁶ cells |
| Cc1cc(C)nc(Nc2ncc(C(=O)NCCc3c(C)[nH]c4ccccc34)cn2)c1 | human, liver microsomes | 1 µM | microsomal CLint | 25 µL/min/mg |
| C[C@H](C(=O)N[C@H]1COc2ccccc2[C@@H]1S(C)(=O)=O)c1ccc(F)cc1 | human, liver microsomes | 1 µM, 1 h | microsomal CLint | 3 µL/min/mg |
| Cc1nc2c(=O)n(C)c(=O)nc-2n(C)n1 | human, liver microsomes | – | microsomal CLint | < 7.4 µL/min/mg |
| CCCCCn1cc(C(=O)Nc2cccc3ccccc23)c2ccccc21 | male human, liver microsomes | 1 µM, pH 7.4 | microsomal CLint | 300 µL/min/mg |
| C[C@H]1CN(Cc2ccc(C(F)(F)F)cc2N2CCOCC2)CCN1C(=O)n1ccc(S(=O)(=O)N(C)C)n1 | human, liver microsomes | – | microsomal CLint | 480 µL/min/mg |
| NCCc1c[nH]c2ccc(O)cc12 | human, hepatocytes | 5 µM | hepatocyte CLint | 38.6 µL/min/10⁶ cells |
| Cc1nonc1Cn1nnc2c(N3CC[C@H](O)C3)nc(C(C)(C)C)nc21 | human, hepatocytes | – | hepatocyte CLint | 8.1 µL/min/10⁶ cells |
| COC(=O)N[C@H](C(=O)NN(CC[C@@]1(Cc2ccccc2)C(=O)N([C@H]2c3ccccc3C[C@H]2O)C[C@@H]1O)Cc1ccc(Br)cc1)C(C)(C)C | human, liver microsomes | 1 µM, pH 7.35 | microsomal CLint | > 300 µL/min/mg |
| Cc1nc([C@@](C)(CC2CC2)NC(=O)c2cc(OCC(F)(F)F)c(C3CC3)cn2)no1 | human, hepatocytes | – | hepatocyte CLint | 17 µL/min/10⁶ cells |
| CN1CCN(Cc2ccc(NC(=O)c3cncc(C#Cc4cnc(N)c5ncccc45)c3)cc2C(F)(F)F)CC1 | human, liver microsomes | – | microsomal CLint | 3.6 µL/min/mg |
| Cc1ccc(F)c2cc(C(=O)N[C@@H]3CCC[C@H](N4CC[C@H](N(C)S(C)(=O)=O)C4)C3)[nH]c12 | human, hepatocytes | 0.5 µM, 2 h | scaled CLint | 51 mL/min/kg |
| Cc1ncc2n1-c1ccc(Cl)cc1C(c1ccccc1F)=NC2 | human, liver microsomes | 1 µM | microsomal CLint | > 250 µL/min/mg |
| C#Cc1ccc2c(c1)C(c1ccccn1)=NCc1c(-c3cnco3)ncn1-2 | human, liver microsomes | – | microsomal CLint | 0.046 µL/min/mg |
